Experimental data published in PubChem BioAssay AID602212 (Southern Research Specialized Biocontainment Screening …, 2012).
Calls of active or inactive are those of the source.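 The calls were made as follows: active = inhibition of 30% or more at any tested concentration; inactive = the rest.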

tested on: M18 aspartyl aminopeptidase (Plasmodium falciparum 3D7); assay: inhibition of malaria M18 aspartyl aminopeptidase – biochemical, QFRET fluorogenic substrate, set 2, counter-screen for PfM1 aminopeptidase inhibitor project, dose response (AID 602212); conditions: recombinant PfM18AAP, H-Glu-NHMec fluorogenic cleavage; series mostly up to 100 µM
Outline: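 Test system: recombinant PfM18AAP enzyme. Replication: triplicate. Compound: 10-point twofold dilution series, 100 down to 0.2 µM. Also added: 0.1 mM H-Glu-NHMec substrate. Buffer or medium: Cobalt-containing Tris buffer, pH 7.5. Schedule: 90 min reaction at room temperature. Detection: released NHMec fluorescence, excitation 370 nm, emission 460 nm.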

| SMILES | outcome |
| --- | --- |
| CC[C@H](C)[C@H](NC(=O)c1ccc(C(C)(C)C)cc1)C(=O)NCc1ccc2c(c1)OCO2 | inactive |
| O=C(NCc1ccccc1)C1CCN(S(=O)(=O)c2ccc(Br)s2)CC1 | inactive |
| O=C(NCc1ccc(Cl)cc1)C1CCN(S(=O)(=O)c2ccc(Br)s2)CC1 | inactive |
| O=C(NCc1ccc(F)cc1)C1CCN(S(=O)(=O)c2ccc(Br)s2)CC1 | inactive |
| O=C(NCc1ccc2c(c1)OCO2)C1CCN(S(=O)(=O)c2ccc(Br)s2)CC1 | inactive |
| CC[C@H](C)[C@H](NS(=O)(=O)c1ccc(Br)s1)C(=O)NCc1ccc(Cl)cc1 | inactive |
| CC[C@H](C)[C@H](NS(=O)(=O)c1ccc(Br)s1)C(=O)NCc1ccc2c(c1)OCO2 | inactive |
| CC[C@H](C)[C@H](NC(=O)c1ccc(C(C)(C)C)cc1)C(=O)NCc1ccc(Cl)cc1 | inactive |
